Results reported in ChEMBL document CHEMBL1127797, “Synthesis of oxadiazolidinedione derivatives as quisqualic acid analogues and their evaluation at a quisqualate-sensitized site in the rat hippocampus” (J Med Chem, 1994).

What was measured:
Details in all cases: pyramidal neuron
[1] = sensitization of CA1 pyramidal neurons to depolarizations by L-AP6 after exposure to quisqualic acid; format: functional, cell-based, Rattus norvegicus
Method in brief: (§1)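 Male Sprague-Dawley rat (25-60 day) hippocampal slices were perfused at 34 °C. Schaffer collaterals were stimulated with field potential recording in CA1 stratum radiatum. L-AP6 concentration-response curves were run before and after exposure to test compound substituted for quisqualic acid, then after 10 min 2 mM L-α-AA. IC50 for 50% peak-amplitude inhibition was interpolated.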

[2] = ability to directly depolarize CA1 pyramidal neurons of rat hyppocampal slices before exposure to quisqualic acid; format: functional, cell-based
Method in brief: (§2)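 Transverse hippocampal slices from 25-60 day old male Sprague-Dawley rats, preincubated 20-30 min in high Mg2+/low Ca2+ medium. Submerged at 34 °C under 95% O2/5% CO2. Schaffer collaterals stimulated; field potential peak amplitude recorded in CA1 stratum radiatum. Concentration-response curves run before, after 5 min 20 μM quisqualic acid, and after 10 min 2 mM L-α-AA reversal. IC50 interpolated; mean of four experiments.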

[3] = sensitization of CA1 pyramidal neurons to depolarizations by L-AP6 after reversal with L-alpha-AA; format: functional, cell-based, Rattus norvegicus; method in brief: as §1
[4] = ability to directly depolarize CA1 pyramidal neurons of rat hyppocampal slices after exposure to quisqualic acid; format: functional, cell-based; method in brief: as §2
[5] = sensitization of CA1 pyramidal neurons to depolarizations by L-AP6 before exposure to quisqualic acid; format: functional, cell-based, Rattus norvegicus; method in brief: as §1
[6] = ability to directly depolarize CA1 pyramidal neurons of rat hyppocampal slices after reversal with L-alpha-AA; format: functional, cell-based; method in brief: as §2
[7] = Ability to directly depolarize CA1 pyramidal neurons of rat hyppocampal slices after reversal with L-alpha-AA; format: functional, cell-based
Method in brief: (§3)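 Transverse hippocampal slices (500 μM as printed) from 25-60 day old male Sprague-Dawley rats, preincubated 20-30 min in high Mg2+/low Ca2+ medium, held at 28 °C. Submerged in microperfusion chamber at 34 °C, 95% O2/5% CO2. Schaffer collateral stimulation, stratum radiatum recording of peak field potential amplitude. IC50 (50% inhibition) interpolated from concentration-response data, mean of four experiments; measured before and after 5 min 20 μM quisqualic acid, then after 10 min 2 mM L-α-AA reversal.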

[8] = Ability to directly depolarize CA1 pyramidal neurons of rat hyppocampal slices before exposure to quisqualic acid; format: functional, cell-based; method in brief: as §3
[9] = Sensitization of CA1 pyramidal neurons to depolarizations by L-AP6 before exposure to quisqualic acid; format: functional, cell-based, Rattus norvegicus
Method in brief: (§4)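 Rat (male Sprague-Dawley, 25-60 days) hippocampal slices, submerged, 34 °C, 95% O2/5% CO2; Schaffer collateral stimulation with stratum radiatum CA1 field potential recording. L-AP6 IC50 for 50% inhibition of peak amplitude interpolated from concentration-response curves, mean of four experiments; determined before and after slice exposure to sensitizing agent in place of quisqualic acid, then after 2 mM L-α-AA reversal.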

[10] = Sensitization of CA1 pyramidal neurons to depolarizations by L-AP6 after exposure to quisqualic acid; format: functional, cell-based, Rattus norvegicus
[11] = Sensitization of CA1 pyramidal neurons to depolarizations by L-AP6 after reversal with L-alpha-AA; format: functional, cell-based, Rattus norvegicus; method in brief: as §4
[12] = Ability to directly depolarize CA1 pyramidal neurons of rat hyppocampal slices after exposure to quisqualic acid; format: functional, cell-based; method in brief: as §3
[13] = sensitization of CA1 pyramidal neurons by 2 to depolarizations by L-AP4, L-AP5 and L-AP6 before exposure to quisqualic acid; format: functional, cell-based, Rattus norvegicus
Method in brief: (§5)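 Rat hippocampal slices were submerged at 34 °C under 95% O2/5% CO2. Stimulating and recording electrodes sat in CA1 stratum radiatum to record extracellular synaptic field potentials. IC50 of L-AP4, L-AP5 and L-AP6 was measured three times: before, after 20 min exposure to 20 mM test compound in place of quisqualic acid, and after 20 min 2 mM L-α-AA.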

[14] = sensitization of CA1 pyramidal neurons by 2 to depolarizations by L-AP4, L-AP5 and L-AP6 after reversal with L-alpha-AA; format: functional, cell-based, Rattus norvegicus; method in brief: as §5
[15] = sensitization of CA1 pyramidal neurons by 2 to depolarizations by L-AP4,L-AP5 and L-AP6 after exposure to quisqualic acid; format: functional, cell-based, Rattus norvegicus; method in brief: as §5

Row | IC50 [8] | IC50 [12] | Structure (SMILES) | IC50 [1] | IC50 [9] | IC50 [10] | IC50 [13] | IC50 [14] | further results
1 | – | – | N[C@@H](CCn1oc(=O)[nH]c1=O)C(=O)O | 170 µM | – | – | – | – | IC50 [2]: 9.8 µM; IC50 [3]: 12000 µM; IC50 [4]: 5.5 µM; IC50 [5]: 11000 µM; IC50 [6]: 20 µM
2 | 1000 µM | 530 µM | O=C(O)[C@@H]1C[C@@H](n2oc(=O)[nH]c2=O)CN1 | – | > 10000 µM | 780 µM | – | – | IC50 [7]: 1100 µM; IC50 [11]: > 10000 µM
3 | – | – | NC(CCCCP(=O)(O)O)C(=O)O (centres undefined) | 170 µM | – | – | 11000 µM | 12000 µM | –
4 | – | – | N[C@@H](CCP(=O)(O)O)C(=O)O | – | – | – | 1500 µM | 1700 µM | IC50 [15]: 260 µM
5 | > 10000 µM | > 10000 µM | O=C(O)CCn1oc(=O)[nH]c1=O | – | > 10000 µM | > 10000 µM | – | – | –
6 | 5400 µM | 3800 µM | NCCn1oc(=O)[nH]c1=O | – | > 10000 µM | > 10000 µM | – | – | –
7 | 15 µM | 14 µM | O=C(O)[C@@H]1C[C@H](n2oc(=O)[nH]c2=O)CN1 | – | > 10000 µM | > 10000 µM | – | – | –
8 | – | – | NC(CCCP(=O)(O)O)C(=O)O (centres undefined) | – | – | – | 2300 µM | 2200 µM | IC50 [15]: 310 µM
9 | – | – | N[C@@H](Cn1oc(=O)[nH]c1=O)C(=O)O [QUISQUALATE] | 40 µM | – | – | – | – | IC50 [2]: 7 µM; IC50 [3]: 1900 µM; IC50 [4]: 4 µM; IC50 [5]: > 10000 µM; IC50 [6]: 26 µM
